ChEMBL document CHEMBL1649566, “In vitro activity of antifolate and polymorphism in dihydrofolate reductase of Plasmodium falciparum isolates from the Kenyan coast: emergence of parasites with Ile-164-Leu mutation” (Antimicrob Agents Chemother, 2009)
pIC50: −log10 of the molar value.

How the values were obtained:
Format in all cases: functional, organism-based
[1] = test system: Plasmodium falciparum; assay: Antimalarial activity against Plasmodium falciparum Kenyan isolates expressing DHFR Ser108Asn and Cys59Arg or Ser108Asn and Asn51Ile double mutant by [3H]hypoxanthine incorporation assay
Summary of the method: (§1)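 Kenyan isolates (Kilifi, 2006–2008) adapted to long-term in vitro culture; dhfr codons 108, 51, 59, 164 genotyped by PCR-RFLP. Cultured in RPMI 1640 with 10% human serum, 25 mM bicarbonate, 2 mM glutamine, 25 mM HEPES, 5 nM para-aminobenzoic acid, 23 nM folic acid, in washed human erythrocytes. Graded drug concentrations; [3H]hypoxanthine incorporation; IC50 by nonlinear regression of dose-response.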

[2] = test system: Plasmodium falciparum; assay: Antimalarial activity against Plasmodium falciparum Kenyan isolates expressing DHFR Ser108Asn, Asn51Ile and Cys59Arg triple mutant by [3H]hypoxanthine incorporation assay; summary of the method: as §1
[3] = test system: Plasmodium falciparum; assay: Antimalarial activity against Plasmodium falciparum isolate Kil-164 expressing DHFR Ser108Asn, Asn51Ile, Cys59Arg and Ile164Leu quadruple mutant by [3H]hypoxanthine incorporation assay; summary of the method: as §1
[4] = test system: Plasmodium falciparum; assay: Antimalarial activity against pyrimethamine-resistant Plasmodium falciparum V1S expressing DHFR quadruple mutant with point mutations at codons 108, 51, 59 and 164 gene by [3H]hypoxanthine incorporation assay
[5] = test system: Plasmodium falciparum; assay: Antimalarial activity against pyrimethamine-sensitive Plasmodium falciparum 3D7 expressing wild type DHFR by [3H]hypoxanthine incorporation assay
[6] = test system: Plasmodium falciparum; assay: Antimalarial activity against Plasmodium falciparum Kenyan isolates by [3H]hypoxanthine incorporation assay

Q: How did the pIC50 [1] turn out when `CC1(C)N=C(N)N=C(N)N1OCCCOc1cc(Cl)c(Cl)cc1Cl` was run?
A: Its pIC50 is 10.16.

Q: What about the pIC50 [2] of the same molecule?
A: Its pIC50 is 10.00.

Q: And the pIC50 [3]?
A: Its pIC50 is 10.92.

Q: And the pIC50 [4]?
A: Its pIC50 is 10.20.

Q: What about the pIC50 [5] of the same molecule?
A: The pIC50 was 10.82.

Q: And the pIC50 [6]?
A: Its pIC50 is 10.14.

Q: Which results are given for `CC1(C)N=C(N)N=C(N)N1c1ccc(Cl)c(Cl)c1` [CHLORCYCLOGUANIL]?
A: pIC50 [1]: 7.42; pIC50 [2]: 7.40; pIC50 [3]: 7.06; pIC50 [4]: 7.03; pIC50 [5]: 10.96; pIC50 [6]: 7.42

Q: With `CN(Cc1cnc2nc(N)nc(N)c2n1)c1ccc(C(=O)N[C@@H](CCC(=O)O)C(=O)O)cc1` [METHOTREXATE] as the molecule, how does the pIC50 [1] read?
A: Its pIC50 is 7.07.

Q: And the pIC50 [2]?
A: The pIC50 was 7.08.

Q: And the pIC50 [3]?
A: The pIC50 was 7.25.

Q: And the pIC50 [4]?
A: The pIC50 was 7.40.

Q: And the pIC50 [5]?
A: Its pIC50 is 7.30.

Q: What about the pIC50 [6] of the same molecule?
A: The pIC50 was 7.08.

Q: What does the source list for `CCc1nc(N)nc(N)c1-c1ccc(Cl)cc1` [PYRIMETHAMINE]?
A: pIC50 [4]: 5.16; pIC50 [5]: 8.41; pIC50 [6]: 6.13

Q: With `COc1cc(Cc2cnc(N)nc2N)cc(OC)c1OC` [TRIMETHOPRIM] as the molecule, how does the pIC50 [1] read?
A: The pIC50 was 5.03.

Q: And the pIC50 [2]?
A: The pIC50 was 4.47.

Q: And the pIC50 [3]?
A: The pIC50 was 3.81.

Q: And the pIC50 [4]?
A: Its pIC50 is 3.99.

Q: And the pIC50 [5]?
A: The pIC50 was 6.39.

Q: And the pIC50 [6]?
A: Its pIC50 is 4.53.

Q: How did the pIC50 [1] turn out when `COc1cc(NCc2ccc3nc(N)nc(N)c3c2C)cc(OC)c1OC` [TRIMETREXATE] was run?
A: Its pIC50 is 7.39.

Q: And the pIC50 [2]?
A: The pIC50 was 7.68.

Q: What about the pIC50 [3] of the same molecule?
A: The pIC50 was 7.35.

Q: And the pIC50 [4]?
A: The pIC50 was 7.61.

Q: And the pIC50 [5]?
A: The pIC50 was 8.72.

Q: And the pIC50 [6]?
A: Its pIC50 is 7.52.
